Assay outcomes: PubChem, several laboratories
STAT3 act – STAT3 signaling activation; U3A cells, IL-6 STAT3-luciferase reporter, luminescence; 100% = signal with IL-6 EC80 alone; activation (% of control), % at 5.6 µM; actives 0.91% (n = 190,000); AID 871;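 active means activation above the screen-wide mean of compound activation plus 3 SD, cut at about 130% in these data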
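Test system: human U3A cells carrying STAT3-luciferase construct; control set: IL-6-only wells as 100% reference; timing: compound pre-incubation 1 h before IL-6, then 6 h stimulation at 37 °C; also added: IL-6 stimulus at 33 ng/mL final; evaluation: % activation versus median of IL-6-stimulated wells; detection: reporter luminescence signal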
APP 5'UTR act – APP 5'UTR luciferase reporter activation | actives 1% (n = 190,000) | activation, % at 2 µM | SH-SY5Y APP 5'UTR luciferase reporter, luminescence; zero percent = DMSO vehicle wells;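 active means activation above a set limit, based on mean plus 3 SD of controls, cut at about 140% in these data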
NF-kB neuron act – NF-kB expression increase, human neuronal cells | fold change at 12.5 µM | NF-kB reporter expression; hits give high values | actives 1.6% (n = 190,000); in the data active means fold change above about 3.3
STAT1 act – increases IFN-gamma driven STAT1 reporter signal. NIH 3T3 STAT1-luciferase reporter, luminescence; 100% = IFN-gamma alone, no compound. activation (% of control), % at 5.5 µM. actives 2.6% (n = 200,000). AID 932;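 active means activation above the screen-wide mean activation plus 3 SD, cut at about 130% in these data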
STAT1 blocker – inhibitors of IFN-gamma induced STAT1 signaling | NIH 3T3 STAT1-luciferase reporter, luminescence | inhibition, % at 5.5 µM | actives 0.35% (n = 200,000);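 active means inhibition above a set limit, the mean inhibition across all tested compounds plus 3 SD, cut at about 34% in these data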
STAT3 blocker – reduces IL-6 driven STAT3 reporter signal | U3A cells, IL-6 STAT3-luciferase reporter, luminescence; host cell line lacks STAT1 | inhibition, % at 5.5 µM | actives 0.89% (n = 190,000);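 active means inhibition above the mean inhibition across all screened compounds plus 3 SD, cut at about 44% in these data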
A number is an active result; - = inactive; . = no result shown. Only some compounds are listed: those with a hit (about 5.1% of all), similar ones and a draw of the others.

SMILES	STAT3 act	APP 5'UTR act	NF-kB neuron act	STAT1 act	STAT1 blocker	STAT3 blocker
Cc1ccc2nc(NCc3ccccc3)[nH]c2c1	-	-	4.8	-	-	-
CCOC(=O)C1(C)NC(c2ccccc2F)C2C(=O)N(CC)C(=O)C21 (configuration not stated)	-	-	-	-	-	-
CCNCCNC(=O)c1c(O)c2ccccc2n(CC)c1=O	-	-	-	-	-	-
COc1cccc(CNc2ccc(Br)cn2)c1O	-	152	6.3	-	-	-
COCCN(C(=O)/C=C/c1ccccc1)c1nnc(-c2cccnc2)s1	-	-	-	-	-	-
CCCCOC(=O)Nc1ccc(C(C)C)cc1	-	-	-	130.3	-	-
COc1ccccc1-c1ccc(SCc2ccccc2)nn1	-	-	-	-	-	-
O=C(Nc1nc(-c2cccs2)cs1)C1=COCCO1	-	-	3.6	149	-	-
Cc1cccn2cc(-c3ccc(Cl)cc3)nc12	-	254	9.6	-	-	-
Cc1cc(O)ccc1Nc1nc(-c2cccs2)cs1	-	148	7.2	-	-	-
COc1cc(SC#N)ccc1N=Cc1c(C)[nH]n(-c2ccc(C)c(C)c2)c1=O	-	.	-	-	-	-
Cc1ccc(NC(=O)CCn2cnc3ccccc3c2=O)cc1Cl	-	-	-	131	-	-
O=C(Nc1nc2ccc(S(=O)(=O)N3CCOCC3)cc2s1)c1cccs1	-	-	-	-	-	-
N#C/C(=C/c1ccc(N2CCCCC2)o1)c1cccc(F)c1	136.0	-	-	144.9	-	-
O=C(/C=C\c1ccccc1)Nc1nccs1	-	168	6.5	-	-	-
CCOC(=O)C1C(c2cccc([N+](=O)[O-])c2)C2C(=O)NN=C2CC1(C)O (configuration not stated)	-	-	-	-	-	-
O=C(CCN1C(=O)C2CCCCC2C1=O)Nc1ccc(F)c(F)c1F (configuration not stated)	-	-	-	-	-	-
Fc1ccc(-c2nc3c(Cl)cc(C(F)(F)F)cn3c2Cl)cc1	134	-	-	-	-	-
NC(=O)CSc1nc2ccccc2c(=O)n1Cc1ccco1	-	-	-	-	-	-
CN(C)c1ccc(/C=N/N2C(=S)SC(C)(C)C2N(O)C(=O)Nc2ccc([N+](=O)[O-])cc2)cc1 (configuration not stated)	-	-	-	-	-	-
CC(=O)Nc1ccc(NC(=O)Cn2cnc3c(cnn3C(C)(C)C)c2=O)cc1	-	-	-	-	-	-
CC1=Nc2ccccc2N=C(N)C1c1ccccc1 (configuration not stated)	-	192	-	146	-	-
CCc1c(C)sc2nc(C(C)C)nc(SCC(=O)N3CCc4ccccc4C3)c12	-	-	-	-	-	-
CCC1CCCCN1C(=S)NC1CCCCC1 (configuration not stated)	-	-	-	-	-	-
O=C(NCCCO)c1nc2ccccc2s1	-	-	-	-	-	-
SMILES	STAT3 act	APP 5'UTR act	NF-kB neuron act	STAT1 act	STAT1 blocker	STAT3 blocker
CCOC(=O)c1ccc2nc3c(cc2c1)CCS3	-	-	-	135	-	-
CCNC(=O)COC(=O)c1sccc1C	-	-	-	-	-	-
Fc1ccc2nc3[nH]c4ccccc4c3nc2c1	135	157	4.4	214	-	-
COc1ccc(C(=O)COc2ccc(F)cc2)c(O)c1C	-	-	-	-	-	-
Cc1sc(NC(=O)c2ccccc2F)c(CN2CCCCC2C)c1C (configuration not stated)	-	-	-	137	-	-
O=C(CNC(=S)N(Cc1ccccc1)Cc1cccnc1)NC1CCCC1	-	-	-	-	-	-
O=C(CCS(=O)(=O)c1ccccc1)Nc1nc(-c2cccs2)cs1	-	-	-	-	-	-
Cc1cc(Cl)ccc1OCc1cn2cccnc2n1	-	-	-	133	-	-
Cc1ccc(NC(=O)OC(C)CNC(=O)Oc2cccc(C)c2)cc1 (configuration not stated)	-	-	-	140	-	-
Cn1c(SCc2ccc(F)cc2)nnc1-c1ccccn1	-	-	-	140	-	-
CC(=O)c1ccc(NC(=O)CC23CC4CC(C2)CC(n2nnc(C)n2)(C4)C3)cc1	-	-	-	-	-	-
CCCc1nc2ccccc2c(C(=O)OC(C)C(=O)NCc2ccc3c(c2)OCO3)c1CC (configuration not stated)	-	-	-	-	-	-
Cc1ccc(Cn2ncc3c(N4CCN(C)CC4)ncnc32)cc1	-	-	-	-	-	-
COCCCN(C(C)=O)c1nc(-c2ccccc2)cs1	-	-	-	138	-	-
Fc1ccc(Nc2nc(-c3ccncc3)cs2)cc1	-	-	-	144	-	-
COc1cccc(C(=O)CSc2nc3ccccc3n2CC(=O)N(C(C)C)C(C)C)c1	-	-	-	-	-	-
COc1ccc(-c2cc3nc(C)cc(C)n3n2)cc1	156	-	3.6	135	-	-
O=C(CNC(=O)c1ccccc1)OC1CCCCC1	-	-	-	135	-	-
Cc1cc(C)nc(N/N=C/c2cc(C)n(CC(F)(F)F)c2C)n1	-	-	-	-	-	-
Cc1c(O)c2c(=O)n(-c3ccccc3)c(-c3ccccc3)cc2oc1=O	-	-	-	-	-	-
O=C(O)Cn1cc(/C=c2/sc3nc4ccccc4n3c2=O)c2ccccc21	-	-	-	131.0	-	-
O=C(Nc1cc([N+](=O)[O-])ccc1N1CCOCC1)c1ccco1	-	-	-	-	-	-
Cc1nnc(NC(=O)CSc2ccc3nnc(-c4cccnc4)n3n2)s1	-	-	-	-	-	-
O=C(NNc1ccc(O)cc1)c1ccc(Br)cc1	-	-	-	-	-	-
N#C/C(=C/c1ccc2c(c1)OCO2)C(=O)Nc1ccc(O)cc1	-	-	-	-	-	-
SMILES	STAT3 act	APP 5'UTR act	NF-kB neuron act	STAT1 act	STAT1 blocker	STAT3 blocker
Cc1ccc(N/C=C2\CCCCC2=O)nc1	-	-	-	134.6	-	-
O=C(CCCn1c(=O)[nH]c2ccc(Br)cc2c1=O)NCc1ccc(Cl)cc1	-	-	-	-	-	-
CCOC(=O)C1(Cc2ccc(OC)cc2)CCN(C(=O)C2=CCCC2)CC1	-	-	-	-	-	-
COc1cc(OC)cc(C(=O)Nc2ccc([N+](=O)[O-])cn2)c1	-	-	-	-	-	-
Cc1nnc(SCC(=O)NCc2ccc3c(c2)OCO3)n1C	-	-	-	-	-	-
CCCCOc1ccc(C(=O)NCCc2cccs2)cc1	-	-	-	134	-	-
Cc1ccc(NC(=O)CCOc2ccccc2C)cc1F	-	-	-	-	-	-
COc1ccc(-n2nc(C(=O)NCC(=O)N3CCN(c4ccccn4)CC3)c3ccccc3c2=O)cc1	-	-	-	137	-	-
COc1cccc(OC)c1NC(=O)Cc1nn(C)c(=O)c2ccccc12	-	-	-	-	-	-
CCCCOC(=O)Nc1ccc(N2CCCCC2)cc1	-	-	6.14	140.0	-	-
